This note sets out measurements from ChEMBL document CHEMBL1124599, “Synthesis and structure-activity relationships of a novel class of 5-lipoxygenase inhibitors. 2-(Phenylmethyl)-4-hydroxy-3,5-dialkylbenzofurans: the development of L-656,224” (J Med Chem, 1989).

Where only a bound is given, the exact number is not on record here.

As a reminder, the IC50 is the concentration needed to halve the response being measured. As a reminder, the inhibition in vivo is the share of the control response that was lost under treatment. The low end stands for a weak effect, the high end for a strong effect. A word on the ED50: it is the dose at which the effect has come halfway, by size or by number of responders. Low readings indicate greater potency, high ones weaker potency.

Experiment [1] deals with T1, Polyunsaturated fatty acid 5-lipoxygenase (Homo sapiens, UniProt P09917).
T1 sequence (P09917 whole entry): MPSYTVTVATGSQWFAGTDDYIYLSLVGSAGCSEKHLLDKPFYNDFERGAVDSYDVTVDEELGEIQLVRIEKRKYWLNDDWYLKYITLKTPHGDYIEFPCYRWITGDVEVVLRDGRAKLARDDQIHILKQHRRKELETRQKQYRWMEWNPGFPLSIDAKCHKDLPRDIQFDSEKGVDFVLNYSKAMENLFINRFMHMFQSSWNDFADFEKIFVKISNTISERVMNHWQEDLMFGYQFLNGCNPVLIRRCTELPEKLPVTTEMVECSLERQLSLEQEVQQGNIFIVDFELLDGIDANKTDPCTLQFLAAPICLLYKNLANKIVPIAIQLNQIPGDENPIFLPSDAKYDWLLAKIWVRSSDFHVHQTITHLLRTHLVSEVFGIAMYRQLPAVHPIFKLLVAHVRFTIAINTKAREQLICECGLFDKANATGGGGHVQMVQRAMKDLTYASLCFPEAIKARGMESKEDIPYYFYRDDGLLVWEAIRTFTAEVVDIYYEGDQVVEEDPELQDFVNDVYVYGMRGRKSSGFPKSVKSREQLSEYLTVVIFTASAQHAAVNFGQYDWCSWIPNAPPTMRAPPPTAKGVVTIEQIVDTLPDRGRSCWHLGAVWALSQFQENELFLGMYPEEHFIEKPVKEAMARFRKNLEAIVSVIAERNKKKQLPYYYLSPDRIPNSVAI
The experiment can be described thus: Concentration required for 50 % inhibition of leukotriene B4 production in human PMN compared with controls in the absence of compound. It counts as functional. The gist of the method:
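Human PMN are isolated from citrated venous blood by dextran sedimentation, Ficoll-Hypaque and NH4Cl lysis. Cells (5×10^5/mL in HHBSS) are warmed 10 min at 37°C and given compound in DMSO for 2 min. They are stimulated with A23187 (10 μM) for 5 min and stopped with methanol. LTB4 is measured by radioimmunoassay.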

Experiment [2] has as its system Rattus norvegicus. The experiment can be described thus: Inhibition of antigen (IgE) induced bronchoconstriction in hyperreactive inbred rats at a dose of 1.5 mg/kg. It counts as functional. The gist of the method: (§1)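 Inbred hyperreactive rats receive compound orally 4 h before antigen, as a suspension in 0.4% methocel/0.5% Tween 80 (10 mL/kg). Methysergide (3 μg/kg iv) is given 5 min before ovalbumin aerosol challenge. Respiration is recorded by pneumotachograph. Percent inhibition is reduction in dyspnea duration versus vehicle controls, with Student's t test. ED50 is derived by linear regression.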

Experiment [3] has as its target T2, Polyunsaturated fatty acid 5-lipoxygenase (Rattus norvegicus, UniProt P12527).
T2 sequence (P12527 whole entry): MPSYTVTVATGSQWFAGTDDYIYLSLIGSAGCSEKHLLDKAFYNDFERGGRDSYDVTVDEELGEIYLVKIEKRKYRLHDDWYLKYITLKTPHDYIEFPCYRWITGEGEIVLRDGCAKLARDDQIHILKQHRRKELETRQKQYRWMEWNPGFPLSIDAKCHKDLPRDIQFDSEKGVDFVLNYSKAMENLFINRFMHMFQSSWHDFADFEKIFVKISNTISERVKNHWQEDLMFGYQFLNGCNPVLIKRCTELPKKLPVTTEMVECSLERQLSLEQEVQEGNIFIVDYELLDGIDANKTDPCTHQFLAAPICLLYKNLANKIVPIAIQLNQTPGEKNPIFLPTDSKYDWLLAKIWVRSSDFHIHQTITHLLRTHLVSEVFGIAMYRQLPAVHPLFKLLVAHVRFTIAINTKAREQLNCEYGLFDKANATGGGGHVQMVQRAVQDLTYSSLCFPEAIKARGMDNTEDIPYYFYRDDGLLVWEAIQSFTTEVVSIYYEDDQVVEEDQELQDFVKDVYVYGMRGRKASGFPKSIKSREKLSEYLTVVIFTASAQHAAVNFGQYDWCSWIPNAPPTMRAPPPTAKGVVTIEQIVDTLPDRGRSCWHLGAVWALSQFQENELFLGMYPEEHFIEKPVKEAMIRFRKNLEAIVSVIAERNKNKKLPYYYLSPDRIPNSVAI
The experiment can be described thus: Concentration required for 50 % inhibition of arachidonic acid oxidation by rat 5-lipoxygenase. The method in brief:
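Rat PMN leukocyte 10000g supernatant is used as the enzyme. Incubation is run in 25 mM Na+/K+ phosphate pH 7.3 with 1 mM ATP, 0.5 mM CaCl2 and 0.5 mM mercaptoethanol. Inhibitor from DMSO (500-fold stock) is preincubated 2 min at 37°C. [14C]arachidonic acid is added to 10 μM final for 10 min at 37°C. Conversion to 5-HETE and 5,12-diHETEs is read by TLC radioscan. IC50 is derived by linear regression.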

Experiment [4] concerns the target T3, Seed linoleate 13S-lipoxygenase-1 (Glycine max, UniProt P08170).
T3 sequence (P08170 whole entry): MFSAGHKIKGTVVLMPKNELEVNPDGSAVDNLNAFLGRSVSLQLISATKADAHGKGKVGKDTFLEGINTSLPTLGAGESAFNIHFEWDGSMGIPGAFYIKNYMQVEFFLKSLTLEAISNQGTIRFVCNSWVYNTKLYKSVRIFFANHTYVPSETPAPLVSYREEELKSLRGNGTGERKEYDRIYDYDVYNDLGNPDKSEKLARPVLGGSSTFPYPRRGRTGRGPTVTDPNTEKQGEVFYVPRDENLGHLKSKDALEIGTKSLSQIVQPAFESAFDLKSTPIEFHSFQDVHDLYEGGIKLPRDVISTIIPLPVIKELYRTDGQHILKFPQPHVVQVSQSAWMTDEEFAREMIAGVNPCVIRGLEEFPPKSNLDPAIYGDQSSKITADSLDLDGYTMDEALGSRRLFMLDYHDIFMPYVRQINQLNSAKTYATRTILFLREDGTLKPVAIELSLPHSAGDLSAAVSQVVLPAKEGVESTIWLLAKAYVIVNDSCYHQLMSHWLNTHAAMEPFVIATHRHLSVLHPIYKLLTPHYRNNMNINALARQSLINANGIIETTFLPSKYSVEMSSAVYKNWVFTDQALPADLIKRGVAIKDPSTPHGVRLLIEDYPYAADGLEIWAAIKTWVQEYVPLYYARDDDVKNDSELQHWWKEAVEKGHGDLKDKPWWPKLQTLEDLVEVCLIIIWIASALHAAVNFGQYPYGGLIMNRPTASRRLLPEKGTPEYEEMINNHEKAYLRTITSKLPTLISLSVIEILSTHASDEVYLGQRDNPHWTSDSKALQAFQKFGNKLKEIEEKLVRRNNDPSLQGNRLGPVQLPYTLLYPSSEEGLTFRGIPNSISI
The experiment can be described thus: Inhibitory activity towards soybean lipoxygenase.

For experiment [5], the species on record is Rattus norvegicus. The experiment can be described thus: Inhibition of hyperalgesia response induced by subplantar injection of platelet-activating factor in rat. It counts as functional.
Experiment [6] concerns Rattus norvegicus. The experiment can be described thus: Effect of antigen-induced dyspnea in hyperreactive inbred rats at 0.5 mg/kg of compound concentration. It counts as functional. The gist of the method:
as §1

The subject of experiment [7] is Rattus norvegicus. The experiment can be described thus: Inhibition of antigen (IgE) induced bronchoconstriction in hyperreactive inbred rats at a compound dose of 0.15 mg/kg. It is filed as functional. The method in brief:
as §1

In experiment [8] the test system is Rattus norvegicus. The experiment can be described thus: Inhibition of antigen (IgE) induced bronchoconstriction in hyperreactive inbred rats at a compound dose of 0.5 mg/kg. It counts as functional. The gist of the method:
as §1

In the next experiment the test system is Saimiri sciureus. The experiment can be described thus: Inhibition of increase in pulmonary resistance and decrease in dynamic compliance of ascaris antigen-induced bronchoconstriction in squirrel monkeys at 0.25 mg/kg compound concentration.
Experiment [9] concerns Rattus norvegicus. The experiment can be described thus: Effect of antigen-induced dyspnea in hyperreactive inbred rats at 1.5 mg/kg of compound concentration. It is filed as functional. The method in brief: as §1
The test system of experiment [10] is Rattus norvegicus. The experiment can be described thus: Inhibition of antigen (IgE) induced bronchoconstriction in hyperreactive inbred rats at a compound dose of 5.0 mg/kg. It counts as functional. The gist of the method:
as §1

Experiment [11] relates to Rattus norvegicus. The experiment can be described thus: Inhibition of antigen (IgE) induced bronchoconstriction in hyperreactive inbred rats at a compound dose of 1.5 mg/kg. It counts as functional. The gist of the method:
as §1

Turning to `CCCc1cc(Cl)c2oc(Cc3ccc(OCC(=O)O)cc3)c(C)c2c1O`, the IC50 in experiment [1] stood at 105 nM. In the experiment on Rattus norvegicus [2], this compound registered an inhibition in vivo at 1.5 mg/kg of 28%.

`COc1ccc(Cc2oc3c(Cl)cc(CCC(=O)O)c(O)c3c2C)cc1` had an IC50 in experiment [1] of 2130 nM. In the experiment on Rattus norvegicus [2], this compound came in with an inhibition in vivo at 1.5 mg/kg of 11%.

Take `COc1ccc(Cc2oc3cccc(O)c3c2C)cc1`: the IC50 came to 2070 nM in experiment [3] and 574 nM in [1].

`COc1ccc(Cc2oc3c(Cl)cc(C)c(O)c3c2C)cc1` yielded a concentration for half-maximal inhibition (IC50) in experiment [1] of 46 nM.

`COc1ccc(Cc2oc3c(Cl)cc(Cl)c(O)c3c2C)cc1` returned a half-inhibitory concentration (IC50) in [1] of 860 nM.

For `COc1ccc(Cc2oc3c(Cl)ccc(O)c3c2C)cc1`, the IC50 amounted to 2000 nM in [3] and 376 nM in experiment [1].

With `C=CCc1cc(Cl)c2oc(Cc3ccc(OC)cc3)c(C)c2c1O`, in experiment [1], the half-maximal inhibitory concentration (IC50) was determined as 20 nM. This lies in the double-digit nanomolar range.

Compound `CCCc1cc(Cl)c2oc(Cc3ccc(OC)cc3)c(CCC)c2c1O` registered an IC50 in experiment [1] of 20 nM.

Turning to `COc1ccc(Cc2oc3c(Cl)cc(C(C)(C)C)c(O)c3c2C)cc1`, half-maximal inhibition in experiment [1] (IC50) required 99 nM. This compound also returned an inhibition in vivo at 1.5 mg/kg in the experiment with Rattus norvegicus [2] of 32%.

Turning to `CCCc1cc(Cl)c2oc(Cc3ccc(OC)cc3)c(C)c2c1O`, the IC50 was found to be 36 nM in [3] and 30000 nM in experiment [4]. This compound showed an AD100 in the experiment filed under Rattus norvegicus [5] of 1.5 mg/kg. Moreover, the ED50 with Rattus norvegicus [6] came out at 0.7 mg/kg. Besides, at 0.15 mg/kg the inhibition in vivo with Rattus norvegicus [7] was 36%. Besides, the inhibition in vivo at 0.5 mg/kg with Rattus norvegicus [8] came to 48%. Also, in the experiment on Rattus norvegicus [2], testing at 1.5 mg/kg gave an inhibition in vivo of 56%. For the same compound, in the experiment with Saimiri sciureus, the inhibition in vivo at 0.25 mg/kg is more than 85%.

As for `CCCc1cc(Cl)c2oc(Cc3ccc(Cl)cc3)c(C)c2c1O`, the IC50 in [1] was 26 nM.

In the case of `CCCc1ccc2oc(Cc3ccc(OC)cc3)c(C)c2c1O`, the results for the concentration for half-maximal inhibition (IC50) in experiment [3] and in experiment [1] were 130 nM and 31 nM, respectively. The compound also yielded an ED50 in the experiment with Rattus norvegicus [9] of less than 0.5 mg/kg. The same compound showed an inhibition in vivo at 0.5 mg/kg in the experiment with Rattus norvegicus [8] of 55%. The compound also gave an inhibition in vivo at 1.5 mg/kg with Rattus norvegicus [2] of 64%. The same compound displayed an inhibition in vivo at 5 mg/kg with Rattus norvegicus [10] of 66%.

In turn, `CCCc1cc(Cl)c2oc(Cc3ccc(OC)cc3OC)c(C)c2c1O` yielded an IC50 in [1] of 13 nM.

In [1], `CCCc1cc(Cl)c2oc(Cc3ccccc3)c(C)c2c1O` registered an IC50 of 30 nM. Against the preceding compound, the IC50 is about 2.3-fold higher.

`CCOCc1cc(Cl)c2oc(Cc3ccc(OC)cc3)c(C)c2c1O` yielded an IC50 in experiment [1] of 291 nM.

Turning to `COc1ccc(Cc2oc3c(Cl)cc(CCCO)c(O)c3c2C)cc1`, the IC50 in [3] came to 161 nM; in experiment [1] it was 76 nM. In the experiment with Rattus norvegicus [7], this compound came in with an inhibition in vivo at 0.15 mg/kg of 39%. This compound also showed an inhibition in vivo at 0.5 mg/kg in the experiment on Rattus norvegicus [8] of 58%.

For the compound `CCCc1cc(F)c2oc(Cc3ccc(OC)cc3)c(C)c2c1O`, the IC50 in [3] was found to be 129 nM; in experiment [1], 7 nM.

As for `CCCc1cc(C)c2oc(Cc3ccc(OC)cc3)c(C)c2c1O`, the half-inhibitory concentration (IC50) in [3] amounted to 140 nM; in experiment [1], 12 nM. This compound also registered an inhibition in vivo at 5 mg/kg in the experiment on Rattus norvegicus [10] of 55%. In addition, at 1.5 mg/kg the inhibition in vivo in the experiment on Rattus norvegicus [11] was 49%.
